From ChEMBL document CHEMBL1156559, “Efficient synthesis and utilization of phenyl-substituted heteroaromatic carboxylic acids as aryl diketo acid isosteres in the design of novel HIV-1 integrase inhibitors” (Bioorg Med Chem Lett, 2008)

Legend:
[1] = target: T1, Human immunodeficiency virus type 1 integrase (Human immunodeficiency virus 1, UniProt Q7ZJM1); assay: Inhibition of HIV1 wild type integrase 3'-processing activity
Method in brief: (§1)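 Wild-type integrase at 200 nM final was preincubated with inhibitor at 30 °C for 30 min. Buffer: 50 mM NaCl, 1 mM Hepes pH 7.5, 7.5 mM MnCl2, 0.1 mg/ml BSA, 10 mM 2-mercaptoethanol, 10% glycerol, 10% DMSO, 25 mM MOPS pH 7.2. Read-out was conversion of 21-mer DNA substrate to 19-mer (3'-processing) or to strand-transfer products. % inhibition was set against DNA-alone and DNA+IN controls. IC50 came from log concentration vs % inhibition.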

[2] = target: T1, Human immunodeficiency virus type 1 integrase; assay: Inhibition of HIV1 wild type integrase strand transfer activity; method in brief: as §1
[3] = Cytotoxicity against human C8166 cells by MTT method; format: cell-based
Method in brief: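 C8166 cell proliferation measured by MTT, expressed as the concentration reducing proliferation by 50%. Values are means of two separate experiments.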

[4] = test system: Human immunodeficiency virus 1; assay: Antiviral activity against HIV1 3B assessed as inhibition of virus-induced cytopathogenicity in human C8166 cells after 4 days by MTT assay; format: functional, organism-based; conditions: Human immunodeficiency virus 1, 3B, C8166, 96 h
Method in brief: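 Protection of C8166 cells from HIV-1-induced cytopathogenicity, expressed as the 50% effective concentration. Values are means of two separate experiments.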

[5] = Therapeutic index, ratio of CC50 for human C8166 cells to EC50 for HIV1 3B; format: cell-based; conditions: read-out: Ratio CC50/EC50
Method in brief: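 Computed as CC50/EC50 from the C8166 MTT cytostatic and HIV-1 cytoprotection assays, each a mean of two separate experiments.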

T1 sequence (Q7ZJM1 whole entry): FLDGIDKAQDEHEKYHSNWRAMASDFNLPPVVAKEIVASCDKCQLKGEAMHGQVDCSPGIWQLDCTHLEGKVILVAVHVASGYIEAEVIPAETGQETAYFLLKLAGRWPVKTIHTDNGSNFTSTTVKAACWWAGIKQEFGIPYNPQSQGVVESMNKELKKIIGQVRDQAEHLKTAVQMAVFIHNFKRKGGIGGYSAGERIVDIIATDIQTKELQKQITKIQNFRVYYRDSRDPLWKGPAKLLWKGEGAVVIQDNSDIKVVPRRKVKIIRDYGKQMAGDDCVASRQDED

Structure (SMILES) | IC50 [1] [µM] | IC50 [2] [µM] | CC50 [3] [µM] | EC50 [4] [µM] | selectivity ratio [5]
O=C(O)c1cc(-c2ccc([N+](=O)[O-])cc2)on1 | > 100 | 97 | > 854 | 199 | > 4.3
O=C(O)c1cc(-c2cccc(OCc3ccccc3)c2)no1 | > 100 | 81 | 282 | 7.2 | 39.2
O=C(O)c1cc(-c2cccc(OCc3ccccc3)c2)[nH]n1 | > 100 | 100 | 640 | 277 | 2.31
O=C(O)c1cc(-c2ccc([N+](=O)[O-])cc2)[nH]n1 | > 100 | > 100 | > 857 | 3.6 | > 238
COC(=O)c1cc(-c2ccc([N+](=O)[O-])cc2)[nH]n1 | > 100 | > 100 | > 809 | 253 | > 3.2
O=C(O)c1cc(-c2cccc(OCc3ccccc3)c2)ns1 | > 100 | > 100 | 246 | 51.7 | 4.76
O=C(O)c1cc(-c2cccc(OCc3ccccc3)c2)on1 | > 100 | 68 | 206 | 91 | 2.27
O=C(O)c1csnc1-c1cccc(OCc2ccccc2)c1 | > 100 | > 100 | > 642 | 58 | > 11
O=C(NO)c1cc(-c2cccc(OCc3ccccc3)c2)on1 | > 100 | 27 | 136 | 62.8 | 2.17
